# Reference: ChEMBL document CHEMBL1129357, “4-[4-[(2-Hydroxybenzoyl)amino]phenyl]butyric acid as a novel oral delivery agent for recombinant human growth hormone” (1996)
# Tested on: Rattus norvegicus
# Assay: Ability to promote absorption of recombinant human growth hormone (rhGH) from the gastrointestinal tract in rats by using ELISA assay. (Compound dose 300 mg/kg, rhGH 6 mg/kg by OG administration)
# Assay type: functional
# Settings: not given
# In short: (§1)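 Male Sprague-Dawley rats, 225-250 g, in groups of six or seven, with free access to water for 24 h beforehand. Ketamine 44 mg/kg plus thorazine 1.5 mg/kg given just before dosing. Aqueous delivery agent, adjusted to pH 7.2-7.8, with rhGH, given by oral gavage or intracolonic instillation. Serum rhGH measured by ELISA; peak concentration in ng/mL reported as mean ± SD.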
row,SMILES,Peak rhGH [ng/mL]
1,O=C(O)CCCc1ccc(NC(=O)c2ccccc2)cc1,5.4

# Tested on: Rattus norvegicus
# Assay: Ability to promote absorption of recombinant human growth hormone (rhGH) from the gastrointestinal tract in rats by using ELISA assay. (Compound at a of dose 250 mg/kg, rhGH 6 mg/kg by OG administration)
# Assay type: functional
# Settings: not given
# In short: as §1
row,SMILES,Peak rhGH [ng/mL]
1,O=C(O)CCCc1ccc(NS(=O)(=O)c2ccccc2)cc1,2.6

# Tested on: Rattus norvegicus
# Assay: Ability to promote absorption of recombinant human growth hormone from gastrointestinal tract in rats by using ELISA assay at a of dose 25 mg/kg, rhGH 1 mg/kg by IC administration
# Assay type: functional
# Settings: not given
# In short: as §1
row,SMILES,Peak rhGH [ng/mL]
1,O=C(O)CCCc1ccc(NC(=O)c2ccccc2[N+](=O)[O-])cc1,14.9
2,O=C(O)CCCc1ccc(NC(=O)/C=C/c2ccccc2F)cc1,7.7
3,COc1ccccc1/C=C/C(=O)Nc1ccc(CCC(=O)O)cc1,61.7
4,O=C(O)c1ccc(NC(=O)c2ccccc2O)cc1,0
5,O=C(O)CCCc1ccc(NC(=O)CCCCc2ccccc2)cc1,8.4
6,O=C(O)CCc1ccc(NC(=O)c2ccccc2O)cc1,37.2
7,O=C(O)CCCc1ccc(NC(=O)c2ccccc2OC(F)(F)F)cc1,56.8
8,O=C(O)CCc1ccc(NC(=O)c2ccccc2[N+](=O)[O-])cc1,17.6
9,O=C(O)CCCc1ccc(NC(=O)CCCC2CCCCC2)cc1,26
10,O=C(O)c1ccc(NS(=O)(=O)c2ccccc2)cc1,0
11,COc1ccc(/C=C/C(=O)Nc2ccc(CCC(=O)O)cc2)cc1,5
12,O=C(O)CCCc1ccc(NC(=O)c2ccccc2C(=O)O)cc1,22.3
13,O=C(O)CCCc1ccc(NC(=O)c2ccc3c(c2)OCO3)cc1,0
14,Cc1cccc(C)c1C(=O)Nc1ccc(CCCC(=O)O)cc1,7.7
15,O=C(O)CCCc1ccc(NC(=O)c2c(O)cccc2O)cc1,20.9
16,O=C(O)CCCc1ccc(NC(=O)CCC(=O)c2ccccc2)cc1,0.6
17,COc1ccccc1C(=O)Nc1ccc(CCCC(=O)O)cc1,17.8
18,O=C(O)CCCc1ccc(NC(=O)C(O)C(O)c2ccccc2)cc1 (configuration not stated),2.5
19,O=C(O)Cc1ccc(NC(=O)c2ccccc2O)cc1,5.6
20,O=C(O)CCCc1ccc(NC(=O)Cc2ccccc2F)cc1,7.3
21,CN(C)c1cccc(C(=O)Nc2ccc(CCCC(=O)O)cc2)c1,50.7
22,O=C(O)c1ccc(NC(=O)c2ccc(F)cc2)cc1,2.2
23,O=C(O)CCCc1ccc(NC(=O)c2cccc([N+](=O)[O-])c2)cc1,33.5
24,COc1cccc(O)c1C(=O)Nc1ccc(CCC(=O)O)cc1,9.3
25,O=C(O)CCCc1ccc(NC(=O)CCOc2ccccc2)cc1,44.1
26,O=C(O)CCCc1ccc(NCc2ccccc2O)cc1,32.5

# Tested on: Rattus norvegicus
# Assay: Ability to promote absorption of recombinant human growth hormone from gastrointestinal tract in rats by using ELISA assay. (Compound dose 500 mg/kg, rhGH 6 mg/kg by OG administration)
# Assay type: functional
# Settings: not given
# In short: as §1
row,SMILES,Peak rhGH [ng/mL]
1,O=C(O)CCCc1ccc(NC(=O)c2ccccc2)cc1,21.7

# Tested on: Rattus norvegicus
# Assay: Ability to promote absorption of recombinant human growth hormone from the gastrointestinal tract in rats by using ELISA assay at a of dose 25 mg/kg, rhGH 1 mg/kg by IC administration
# Assay type: functional
# Settings: not given
# In short: as §1
row,SMILES,Peak rhGH [ng/mL]
1,O=C(O)CCCc1ccc(NC(=O)c2ccccc2F)cc1,20.8
2,O=C(O)CCCc1ccc(NC(=O)c2ccccc2)cc1,17.5
3,O=C(O)CCCc1ccc(NC(=O)c2ccccc2Cl)cc1,52.2
4,COc1ccccc1/C=C/C(=O)Nc1ccc(C(=O)O)cc1,30.4
5,Cc1ccccc1C(=O)Nc1ccc(CCCC(=O)O)cc1,9.08
6,Cc1ccccc1/C=C/C(=O)Nc1ccc(CCCC(=O)O)cc1,16.4
7,O=C(O)CCCc1ccc(NC(=O)c2ccccc2O)cc1,64.7
8,O=C(O)CCCc1ccc(NC(=O)c2cccc(C(F)(F)F)c2)cc1,17.6
9,O=C(O)CCCc1ccc(NC(=O)c2cccc(Cl)c2)cc1,0

# Tested on: Rattus norvegicus
# Assay: Ability to promote absorption of recombinant human growth hormone from the gastrointestinal tract in rats by using ELISA assay. (Compound dose 200 mg/kg, rhGH 6 mg/kg by OG administration)
# Assay type: functional
# Settings: not given
# In short: as §1
row,SMILES,Peak rhGH [ng/mL]
1,O=C(O)CCCc1ccc(NCc2ccccc2)cc1,20.4
2,O=C(O)CCCc1ccc(NC(=O)c2ccc(O)cc2O)cc1,16.9
3,O=C(O)CCCc1ccc(NC(=O)C2CCCCC2C(=O)O)cc1 (configuration not stated),0
4,CC(C)Cc1ccc(CC(=O)Nc2ccc(CCCC(=O)O)cc2)cc1,7.8

# Tested on: Rattus norvegicus
# Assay: Ability to promote absorption of recombinant human growth hormone from the gastrointestinal tract in rats by using ELISA assay. (Compound dose 25 mg/kg, rhGH 6 mg/kg by OG administration)
# Assay type: functional
# Settings: in the assay text read “rhGH 1 mg/kg by IC administration” for “rhGH 6 mg/kg by OG administration”
# In short: as §1
row,SMILES,Peak rhGH [ng/mL]
1,COc1ccccc1/C=C/C(=O)Nc1ccc(CCCC(=O)O)cc1,32.9

# Tested on: Rattus norvegicus
# Assay: Ability to promote absorption of recombinant human growth hormone from the gastrointestinal tract in rats by using ELISA assay. (Compound dose 300 mg/kg, rhGH 6 mg/kg by OG administration)
# Assay type: functional
# Settings: not given
# In short: as §1
row,SMILES,Peak rhGH [ng/mL]
1,CC(C(=O)Nc1ccc(CCCC(=O)O)cc1)c1ccccc1 (configuration not stated),2.3
2,O=C(O)CCCc1ccc(NC(=O)c2ccccc2F)cc1,43.4
3,O=C(O)CCCc1ccc(NC(=O)CCc2ccccc2)cc1,12.8
4,O=C(O)CCCc1ccc(NC(=O)Cc2ccccc2)cc1,8.1
5,O=C(O)CCCc1ccc(NC(=O)c2ccc(F)cc2)cc1,2.8
6,O=C(O)Cc1ccc(NC(=O)CC2CCCCC2)cc1,15.7
7,COc1ccc(C(=O)Nc2ccc(CCCC(=O)O)cc2)cc1,0
8,O=C(O)CCCc1ccc(NC(=O)CCCc2ccccc2)cc1,17.9
9,O=C(O)CCCc1ccc(NC(=O)Cc2ccccc2O)cc1,0
10,O=C(O)CCCc1ccc(NC(=O)c2ccccc2O)cc1,49.7
11,O=C(O)Cc1ccc(NC(=O)Cc2ccccc2)cc1,9
12,O=C(O)c1ccc(NC(=O)c2ccc(F)cc2)cc1,1
13,O=C(O)Cc1ccc(NC(=O)CCc2ccccc2)cc1,12.6
14,CCC(C(=O)Nc1ccc(CCCC(=O)O)cc1)c1ccccc1 (configuration not stated),5.9

# Tested on: Rattus norvegicus
# Assay: Ability to promote absorption of recombinant human growth hormone from the gastrointestinal tract in rats by using ELISA assay. (Compound dose 500 mg/kg, rhGH 6 mg/kg by OG administration)
# Assay type: functional
# Settings: not given
# In short: as §1
row,SMILES,Peak rhGH [ng/mL]
1,O=C(O)CCCc1ccc(NS(=O)(=O)c2ccccc2)cc1,28
2,O=C(O)CCCc1ccc(NC(=O)c2cccc(-c3ccccc3)c2-c2ccccc2)cc1,5.9
3,O=C(O)CCCc1ccc(NC(=O)c2ccc(-c3ccccc3)cc2)cc1,39.9
4,O=C(CCCC1CCCCC1)Nc1ccc(C(=O)O)cc1,29.3
5,O=C(O)Cc1ccc(NS(=O)(=O)c2ccccc2)cc1,0
6,O=C(Cc1ccccc1)Nc1ccc(C(=O)O)cc1,0
7,O=C(CCCc1ccccc1)Nc1ccc(C(=O)O)cc1,11.9
8,O=C(CC1CCCCC1)Nc1ccc(C(=O)O)cc1,0
9,O=C(O)c1ccc(NS(=O)(=O)c2ccccc2)cc1,13.7
10,O=C(CCc1ccccc1)Nc1ccc(C(=O)O)cc1,3.3
11,O=C(O)CCCc1ccc(NC(=O)C2CCCCC2)cc1,63.8
12,O=C(O)CCCc1ccc(NC(=O)CC2CCCCC2)cc1,24.2

# Tested on: Rattus norvegicus
# Assay: Ability to promote absorption of recombinant human growth hormone from the gastrointestinal tract in rats by using ELISA assay. (Compound dose 400 mg/kg, rhGH 6 mg/kg by OG administration)
# Assay type: functional
# Settings: not given
# In short: as §1
row,SMILES,Peak rhGH [ng/mL]
1,O=C(O)CCCc1ccc(NC(=O)c2ccc(-c3ccccc3)c(-c3ccccc3)c2)cc1,28.2
2,CC1CCC(C(=O)Nc2ccc(C(=O)O)cc2)CC1 (configuration not stated),0
3,O=C(O)CCCc1ccc(NC(=O)C2CCCCCC2)cc1,92.8
4,CCC(C(=O)Nc1ccc(CCCC(=O)O)cc1)C1CCCCC1 (configuration not stated),0.5
5,CC1CCC(C(=O)Nc2ccc(CCCC(=O)O)cc2)CC1 (configuration not stated),41.6
6,O=C(O)/C=C/c1ccc(NC(=O)c2ccccc2)cc1,6.5
7,O=C(O)CCCc1ccc(NC(=O)/C=C/c2ccccc2)cc1,49.7
8,O=C(O)CCCc1ccc(NC(=O)/C=C/c2c(F)c(F)c(F)c(F)c2F)cc1,49.7
